Measured values taken from paper PMC6137948 (Drug Design, Development and Therapy, 2018).
“Also recorded” adds a separate entry of the source.

How the values were obtained:
S. epidermidis 533 = assay: MIC, broth micro-dilution, pre-screening panel; format: cell-based, Staphylococcus epidermidis; details: Mueller Hinton broth
S. haemolyticus 602 = assay: MIC, broth micro-dilution, pre-screening panel; format: cell-based, Staphylococcus haemolyticus; details: Mueller Hinton broth
S. aureus 3797 (VISA) = assay: MIC, broth micro-dilution, pre-screening panel; format: cell-based, Staphylococcus aureus; details: S. aureus 3797 (VISA HIP-5836), Mueller Hinton broth
S. aureus 3798 (VISA) = assay: MIC, broth micro-dilution, pre-screening panel; format: cell-based, Staphylococcus aureus; details: S. aureus 3798 (VISA HIP-5827), Mueller Hinton broth
E. faecium 568 = assay: MIC, broth micro-dilution, pre-screening panel; format: cell-based, Enterococcus faecium; details: E. faecium 568 (VSE), Mueller Hinton broth
E. faecalis 559 = assay: MIC, broth micro-dilution, pre-screening panel; format: cell-based, Enterococcus faecalis; details: E. faecalis 559 (VSE), Mueller Hinton broth
S. aureus (MRSA, n=255) = assay: Antimicrobial susceptibility testing of clinical isolates; format: cell-based, Staphylococcus aureus
Method in brief: (§1)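 Non-duplicate clinical isolates from hospitalised adults and children with community or nosocomial infections (skin/soft tissue, respiratory tract, bone, joint, urinary tract, abdominal). Tested per EUCAST recommendations by broth microdilution in Mueller Hinton broth following NCCLS procedures.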

S. aureus (MSSA, n=179) = assay: as above; format: cell-based, Staphylococcus aureus
Method in brief: as §1

[1] = tested on: Coagulase-negative Staphylococcus (n=45); assay: as above; format: cell-based
Method in brief: as §1

E. faecalis (n=122) = assay: as above; format: cell-based, Enterococcus faecalis
Method in brief: as §1

E. faecium (n=75) = assay: Antimicrobial susceptibility testing of clinical isolates; format: cell-based, Enterococcus faecium; details: for MIC 50% (MIC50) / MIC 90% (MIC90): E. faecium n=75
[2] = tested on: vancomycin-intermediate resistant Staphylococcus aureus (VISA); assay: MIC, pre-screening panel, summary for VISA strains; format: cell-based; details: summary of Table 1, S. aureus 3797 and 3798
[3] = tested on: genera Staphylococcus and Enterococcus; assay: Antimicrobial susceptibility testing, panel of 676 isolates, summary; format: cell-based; details: for MIC90 for the genera Staphylococcus and Enterococcus: panel of 676 isolates, except for E. faecium
S. aureus (strain 10) = assay: Mouse model of staphylococcal sepsis; format: in vivo; details: staphylococcal sepsis in mice, IV
Method in brief: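 Female SHK mice (22–25 g), quarantined 2 weeks, infected IV with mouse-adapted S. aureus strain 10 at lethal dose (LD100 3 × 10^8 CFU/mouse). Thirty minutes later, test compound given IV in 5% glucose at 6 doses (0.25–4.5 mg/kg); comparator glycopeptides at 2.5–7.5 and 0.5–5.0 mg/kg. Untreated infected controls included. Mortality recorded daily for 10 days. ED50 by Barents frequency-accumulation method; ratios from ED50 values.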

[4] = tested on: non-immune activation of histamine release (inflammatory reaction to concanavalin A); assay: Pseudoallergic inflammatory reaction on concanavalin A; format: in vivo; details: male CBA mice; single IV dose of MTD
CBA mice = assay: Acute toxicity in mice; details: for MTD (LD10): CBA mice, single bolus IV injection in 5% glucose, Litchfield and Wilcoxon; for ratio between therapeutic (ED50) and toxic doses (MTD): ED50 in sepsis model / MTD in mice
VISA = details: Introduction; cited from earlier work
VRE = details: Introduction; cited from earlier work
[5] = tested on: panel of clinical isolates of Gram-positive microorganisms; assay: MIC, pre-screening panel, summary for all tested strains; format: cell-based; details: text summary of Table 1, all strains of the pre-screening panel
[6] = VRE isolates of the E. faecium collection

Eremomycin pyrrolidide [compound 5]
MIC (S. epidermidis 533): 0.25 µg/mL | MIC (S. haemolyticus 602): 0.25 µg/mL | MIC (S. aureus 3797 (VISA)): 1 µg/mL | MIC (S. aureus 3798 (VISA)): 1 µg/mL | MIC (E. faecium 568): 0.13 µg/mL | MIC (E. faecalis 559): 0.25 µg/mL | MIC 50% (MIC50) (S. aureus (MRSA, n=255)): 0.25 µg/mL | MIC 90% (MIC90) (S. aureus (MRSA, n=255)): 0.5 µg/mL | MIC 50% (MIC50) (S. aureus (MSSA, n=179)): 0.5 µg/mL | MIC 90% (MIC90) (S. aureus (MSSA, n=179)): 0.5 µg/mL | MIC 50% (MIC50) [1]: 0.25 µg/mL | MIC 90% (MIC90) [1]: 0.5 µg/mL | MIC 50% (MIC50) (E. faecalis (n=122)): 0.25 µg/mL | MIC 90% (MIC90) (E. faecalis (n=122)): 0.5 µg/mL | MIC 50% (MIC50) (E. faecium (n=75)): 0.125 µg/mL | MIC 90% (MIC90) (E. faecium (n=75)): 4 µg/mL | susceptibility of vancomycin-resistant E. faecium (VRE) strains, in words (E. faecium (n=75); [6]): susceptible | MICs against VISA strains [2]: 0.5 to 2 mg/L | MICs against VISA strains ([2]; listed as eremomycin pyrrolidide (5)): 1 mg/L | potency exceeding that of vancomycin (1) ([3]; S. aureus, coagulase-negative Staphylococcus and Enterococcus strains): 2–4 dilutions | MIC90 for the genera Staphylococcus and Enterococcus [3]: 0.5 µg/mL | ED50 times lower than that for 1 (S. aureus (strain 10)): 5 times | ED50 times lower than that for 2 (S. aureus (strain 10)): 2.5 times | pseudoallergic inflammatory reaction on concanavalin A, in words [4]: did not induce pseudoallergic inflammatory reaction; also recorded: non-significant difference; also recorded: no histamine release activity | MTD (LD10) (CBA mice): 119.7 mg/kg | ratio between therapeutic (ED50) and toxic doses (MTD) (CBA mice; IV): 1/150 | acute toxicity, fold higher (CBA mice; by LD50 compared with 1, CBA mice, IV): about 2 fold | therapeutically efficient dose, fold smaller than MTD (CBA mice; mice, IV): 150 fold

Vancomycin [compound 1, reference compound]
MIC (S. epidermidis 533): 2 µg/mL | MIC (S. haemolyticus 602): 2 µg/mL | MIC (S. aureus 3797 (VISA)): 8 µg/mL | MIC (S. aureus 3798 (VISA)): 8 µg/mL | MIC (E. faecium 568): 2 µg/mL | MIC (E. faecalis 559): 2 µg/mL | MIC 50% (MIC50) (S. aureus (MRSA, n=255)): 1 µg/mL | MIC 90% (MIC90) (S. aureus (MRSA, n=255)): 2 µg/mL | MIC 50% (MIC50) (S. aureus (MSSA, n=179)): 1 µg/mL | MIC 90% (MIC90) (S. aureus (MSSA, n=179)): 1 µg/mL | MIC 50% (MIC50) [1]: 2 µg/mL | MIC 90% (MIC90) [1]: 2 µg/mL | MIC 50% (MIC50) (E. faecalis (n=122)): 1 µg/mL | MIC 90% (MIC90) (E. faecalis (n=122)): 2 µg/mL | MIC 50% (MIC50) (E. faecium (n=75)): 1 µg/mL | MIC 90% (MIC90) (E. faecium (n=75)): 2 µg/mL | MIC for strains of vancomycin-resistant E. faecium (VRE) (E. faecium (n=75); [6]): > 64 µg/mL | number of resistant strains of E. faecium (VRE) (E. faecium (n=75); strains with MIC =64 mg/L (b1) / MIC >64 mg/L, number (% of strains)): 7 (8%) | MICs against VISA strains [2]: 4 to 8 mg/L | MIC90 for the genera Staphylococcus and Enterococcus [3]: 1 to 2 µg/mL | pseudoallergic inflammatory reaction on concanavalin A, in words [4]: statistically significant elevations of Me with respect to Mc | MIC for VISA isolates (VISA): ≥ 8 µg/mL | activity against VRE, in words (VRE): inactive | MTD (LD10) (CBA mice): 360 mg/kg | ratio between therapeutic (ED50) and toxic doses (MTD) (CBA mice; IV): 1/90

Vancomycin pyrrolidide [compound 3]
MIC (S. epidermidis 533): 0.5 µg/mL | MIC (S. haemolyticus 602): 0.5 µg/mL | MIC (S. aureus 3797 (VISA)): 4 µg/mL | MIC (S. aureus 3798 (VISA)): 8 µg/mL | MIC (E. faecium 568): 1 µg/mL | MIC (E. faecalis 559): 2 µg/mL | MICs against the tested strains [5]: 0.5 to 8 mg/L

Eremomycin [compound 2, reference compound]
MIC (S. epidermidis 533): 0.25 µg/mL | MIC (S. haemolyticus 602): 0.25 µg/mL | MIC (S. aureus 3797 (VISA)): 4 µg/mL | MIC (S. aureus 3798 (VISA)): 4 µg/mL | MIC (E. faecium 568): 0.5 µg/mL | MIC (E. faecalis 559): 0.5 µg/mL | MICs against VISA strains [2]: 4 to 8 mg/L | pseudoallergic inflammatory reaction on concanavalin A, in words [4]: statistically significant elevations of Me with respect to Mc | MIC against VISA (VISA): 8 µg/mL | activity against VRE, in words (VRE): inactive | MTD (LD10) (CBA mice): 877.9 mg/kg | acute toxicity, fold lower than that of 1 (CBA mice; by LD50, CBA mice, IV): ~3 fold

Vancomycin piperidide [compound 4]
MIC (S. epidermidis 533): 0.5 µg/mL | MIC (S. aureus 3797 (VISA)): 1 µg/mL | MIC (S. aureus 3798 (VISA)): 1 µg/mL | MIC (E. faecium 568): 0.5 µg/mL | MICs against VISA strains [2]: 0.5 to 2 mg/L | MICs against the tested strains [5]: 0.5 to 8 mg/L

Eremomycin piperidide [compound 6]
MIC (S. epidermidis 533): 0.13 µg/mL | MIC (S. aureus 3797 (VISA)): 0.5 µg/mL | MIC (S. aureus 3798 (VISA)): 2 µg/mL | MIC (E. faecium 568): 0.5 µg/mL | MICs against VISA strains [2]: 0.5 to 2 mg/L
